Source: ChEMBL document CHEMBL1153436, “2-Pyridyl P1'-substituted symmetry-based human immunodeficiency virus protease inhibitors (A-792611 and A-790742) with potential for convenient dosing and reduced side effects” (J Med Chem, 2009)

What was measured:
[1] = test system: Human immunodeficiency virus 1; assay: Antiviral activity against wild-type HIV1 pNL4-3 infected in human MT4 cells after 5 days by MTT assay in presence of 50% human serum; type: functional, organism-based; settings: Human immunodeficiency virus 1, MT4, 120 h
[2] = test system: Human immunodeficiency virus 1; assay: Antiviral activity against HIV1 bearing protease gene with A17 mutation infected in human MT4 cells after 5 days by MTT assay; type: functional, organism-based; settings: Human immunodeficiency virus 1, MT4, 120 h
How it was run: (§1)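 HIV-1 A17 mutant clone carrying protease mutations L10F, V32I, M46I, I47V, Q58E and I84V, generated by in vitro serial passage under LPV/RTV. EC50 was determined in MT-4 cells. Wild-type reference strain was HIV-1 pNL4-3.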

[3] = test system: Human immunodeficiency virus 1; assay: Antiviral activity against wild-type HIV1 pNL4-3 infected in human MT4 cells after 5 days by MTT assay; type: functional, organism-based; settings: Human immunodeficiency virus 1, MT4, 120 h
[4] = test system: Human immunodeficiency virus 1; assay: Fold resistance, ratio of EC50 for HIV1 bearing protease gene with A17 mutation to EC50 for wild-type HIV1 pNL4-3; type: functional; how it was run: as §1
[5] = AUC in Sprague-Dawley rat at 5 mg/kg, po; type: ADME, organism-based; design: dose 5 mg/kg, route oral; settings: plasma
How it was run: (§2)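 Male Sprague-Dawley-derived rats (n = 3) dosed iv or by oral gavage with 5 mg/mL solutions in 5% dextrose containing 20% ethanol, 30% propylene glycol and methanesulfonic acid equivalents. Plasma was sampled at 10 time points over 8 h, extracted into ethyl acetate/hexane and analysed by reversed-phase HPLC with internal standard. AUC in µg·h/mL.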

[6] = Half life in Sprague-Dawley rat at 5 mg/kg, iv; type: ADME, organism-based; design: dose 5 mg/kg, route intravenous; settings: in vivo; how it was run: as §2
[7] = Clearance in Sprague-Dawley rat at 5 mg/kg, iv; type: ADME, organism-based; design: dose 5 mg/kg, route intravenous; settings: in vivo; how it was run: as §2
[8] = AUC in Sprague-Dawley rat at 5 mg/kg, po in presence of ritonavir; type: ADME, organism-based; design: dose 5 mg/kg, route oral; settings: plasma; how it was run: as §2
[9] = Oral bioavailability in Sprague-Dawley rat at 5 mg/kg; type: ADME, organism-based; settings: in vivo; how it was run: as §2

Structure (SMILES)	EC50 [1]	EC50 [2]	EC50 [3]	Ratio EC50 [4]	AUC [5]	half-life [6]	clearance [7]	AUC [8]	bioavailability [9]
COC(=O)N[C@H](C(=O)N[C@H](Cc1ccc(-c2ccccn2)cc1)C[C@H](O)[C@H](Cc1ccccc1)NC(=O)[C@@H](N1CCN(Cc2cccc(C)n2)C1=O)C(C)(C)C)C(C)(C)C	27 nM	21 nM	5 nM	4					
COC(=O)N[C@H](C(=O)N[C@H](Cc1ccc(-c2ccccn2)cc1)C[C@H](O)[C@H](Cc1ccccc1)NC(=O)[C@@H](N1CCN(Cc2cccc(C(C)(C)C)n2)C1=O)C(C)(C)C)C(C)(C)C	311 nM	151 nM	15 nM	10					
COC(=O)N[C@H](C(=O)N[C@@H](Cc1ccc(-c2ccccn2)cc1)[C@@H](O)C[C@H](Cc1ccccc1)NC(=O)[C@@H](N1CCN(Cc2csc(C(C)C)n2)C1=O)C(C)(C)C)C(C)(C)C	13 nM		1 nM	1					
COC(=O)N[C@H](C(=O)N[C@@H](Cc1ccc(-c2ccccn2)cc1)[C@@H](O)C[C@H](Cc1ccccc1)NC(=O)[C@@H](N1CCN(Cc2ccccc2)C1=O)C(C)(C)C)C(C)(C)C	10 nM	4 nM	1 nM	4					
COC(=O)N[C@H](C(=O)N[C@@H](Cc1ccc(-c2ccccn2)cc1)C[C@H](O)[C@H](Cc1ccccc1)NC(=O)[C@@H](N1CCN(Cc2csc(-c3cccnc3)n2)C1=O)C(C)(C)C)C(C)(C)C	26 nM		8 nM	1	20 ng·h/mL	42 min	34.2 mL/min/kg	120 ng·h/mL	0.8%
COC(=O)N[C@H](C(=O)N[C@@H](Cc1ccc(-c2ccccn2)cc1)C[C@H](O)[C@H](Cc1ccccc1)NC(=O)[C@@H](N1CCN(Cc2cccc(OC)c2)C1=O)C(C)(C)C)C(C)(C)C	65 nM	53 nM	14 nM	4					
COC(=O)N[C@H](C(=O)N[C@@H](Cc1ccc(-c2ccccn2)cc1)C[C@H](O)[C@H](Cc1ccccc1)NC(=O)[C@@H](N1CCN(Cc2ccc(N)cc2)C1=O)C(C)(C)C)C(C)(C)C	63 nM	30 nM	10 nM	3					
COC(=O)N[C@H](C(=O)N[C@@H](Cc1ccc(-c2ccccn2)cc1)C[C@H](O)[C@H](Cc1ccccc1)NC(=O)[C@@H](N1CCN(Cc2nc3ccccc3n2C)C1=O)C(C)(C)C)C(C)(C)C	346 nM	32 nM	140 nM	<1					
COC(=O)N[C@H](C(=O)N[C@@H](Cc1ccc(-c2ccccn2)cc1)[C@@H](O)C[C@H](Cc1ccccc1)NC(=O)[C@@H](N1CCN(Cc2csc(-c3cccnc3)n2)C1=O)C(C)(C)C)C(C)(C)C	18 nM	1 nM	2 nM	<1	30 ng·h/mL	48 min	46.7 mL/min/kg	260 ng·h/mL	1.6%
COC(=O)N[C@H](C(=O)N[C@@H](Cc1ccc(-c2ccccn2)cc1)[C@@H](O)C[C@H](Cc1ccccc1)NC(=O)[C@@H](N1CCN(Cc2cccc(C)n2)C1=O)C(C)(C)C)C(C)(C)C	30 nM		5 nM	1					
COC(=O)N[C@H](C(=O)N[C@H](Cc1ccc(-c2ccccn2)cc1)C[C@H](O)[C@H](Cc1ccccc1)NC(=O)[C@@H](N1CCN(Cc2csc(-c3cccnc3)n2)C1=O)C(C)(C)C)C(C)(C)C	15 nM	7 nM	2 nM	4					
COC(=O)N[C@H](C(=O)N[C@@H](Cc1ccc(-c2ccccn2)cc1)C[C@H](O)[C@H](Cc1ccccc1)NC(=O)[C@@H](N1CCN(Cc2csc(C)n2)C1=O)C(C)(C)C)C(C)(C)C	94 nM		10 nM	1					
COC(=O)N[C@H](C(=O)N[C@@H](Cc1ccc(-c2ccccn2)cc1)C[C@H](O)[C@H](Cc1ccccc1)NC(=O)[C@@H](N1CCN(Cc2ccccc2F)C1=O)C(C)(C)C)C(C)(C)C	36 nM	88 nM	11 nM						
COC(=O)N[C@H](C(=O)N[C@@H](Cc1ccc(-c2ccccn2)cc1)C[C@H](O)[C@H](Cc1ccccc1)NC(=O)[C@@H](N1CCN(Cc2cccc(F)c2)C1=O)C(C)(C)C)C(C)(C)C	28 nM	38 nM	4 nM	9					
COC(=O)N[C@H](C(=O)N[C@@H](Cc1ccc(-c2ccccn2)cc1)C[C@H](O)[C@H](Cc1ccccc1)NC(=O)[C@@H](N1CCN(Cc2ccc(F)cc2)C1=O)C(C)(C)C)C(C)(C)C	33 nM	42 nM	6 nM	7					
COC(=O)N[C@H](C(=O)N[C@@H](Cc1ccc(-c2ccccn2)cc1)[C@@H](O)C[C@H](Cc1ccccc1)NC(=O)[C@@H](N1CCN(Cc2ccnc3ccccc23)C1=O)C(C)(C)C)C(C)(C)C	15 nM	1 nM	2 nM	<1	50 ng·h/mL	24 min	33.3 mL/min/kg	3300 ng·h/mL	1.1%
COC(=O)N[C@H](C(=O)N[C@H](Cc1ccc(-c2ccccn2)cc1)C[C@H](O)[C@H](Cc1ccccc1)NC(=O)[C@@H](N1CCN(Cc2ccnc3ccccc23)C1=O)C(C)(C)C)C(C)(C)C	21 nM	8 nM	5 nM	2		36 min	41.7 mL/min/kg	9200 ng·h/mL	0%
COC(=O)N[C@H](C(=O)N[C@H](Cc1ccc(-c2ccccn2)cc1)C[C@H](O)[C@H](Cc1ccccc1)NC(=O)[C@@H](N1CCN(Cc2cccc(C(C)C)n2)C1=O)C(C)(C)C)C(C)(C)C	105 nM	66 nM	15 nM	4					
COC(=O)N[C@H](C(=O)N[C@@H](Cc1ccc(-c2ccccn2)cc1)[C@@H](O)C[C@H](Cc1ccccc1)NC(=O)[C@@H](N1CCN(Cc2nc3ccccc3n2C)C1=O)C(C)(C)C)C(C)(C)C	82 nM	3 nM	7 nM	<1					
COC(=O)N[C@H](C(=O)N[C@@H](Cc1ccc(-c2ccccn2)cc1)C[C@H](O)[C@H](Cc1ccccc1)NC(=O)[C@@H](N1CCN(Cc2cccc(C(C)(C)O)n2)C1=O)C(C)(C)C)C(C)(C)C	53 nM	4 nM	6 nM		200 ng·h/mL	60 min	23.3 mL/min/kg	830 ng·h/mL	5.7%
COC(=O)N[C@H](C(=O)N[C@@H](Cc1ccc(-c2ccccn2)cc1)C[C@H](O)[C@H](Cc1ccccc1)NC(=O)[C@@H](N1CCN(Cc2ccccc2C)C1=O)C(C)(C)C)C(C)(C)C	30 nM	72 nM	10 nM	7					
COC(=O)N[C@H](C(=O)N[C@H](Cc1ccc(-c2ccccn2)cc1)C[C@H](O)[C@H](Cc1ccccc1)NC(=O)[C@@H](N1CCN(Cc2ccccc2)C1=O)C(C)(C)C)C(C)(C)C	43 nM	37 nM	11 nM	3					
COC(=O)N[C@H](C(=O)N[C@H](Cc1ccc(-c2ccccn2)cc1)C[C@H](O)[C@H](Cc1ccccc1)NC(=O)[C@@H](N1CCN(Cc2nc3ccccc3n2C)C1=O)C(C)(C)C)C(C)(C)C	33 nM	20 nM	3 nM	7		42 min	54 mL/min/kg	1170 ng·h/mL	0.1%
